# Bioassay records (PubChem)
# Rows were chosen to be rich in hits. Some 4.1% of all compounds tested hit in one or more screens of this group.
# APP 5'UTR act = APP 5'UTR luciferase reporter activation. SH-SY5Y APP 5'UTR luciferase reporter, luminescence; zero percent = DMSO vehicle wells. activation, % at 2 µM. 190,000 compounds, 1% hits. AID 1276;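 active = activation above a set limit, based on mean plus 3 SD of controls, cut at about 140% in these data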
# FLuc stim CS = firefly luciferase counter-screen for stimulation assays | P08659 | ATPlite luciferase biochemical, luminescence, 10 min; 0 = ATP-free wells, 1 = DMSO control | activation factor at 10 µM | 200,000 tested, under 10 active | AID 1027;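 active = luciferase activation factor, scaled between plate controls, of at least 2 with compound at 10 µM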
#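 Assay system: Luciferase/luciferin detection reagent, cell-free biochemical luciferase assay / Also added: ATP substrate / Schedule: 10 min at ambient temperature / Measured by: luminescence measurement of luciferase light output / Benchmarks: low control with PBS replacing ATP, high control enzyme plus ATP without compound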
# STAT1 activator = activators of IFN-gamma induced STAT1 signaling | NIH 3T3 STAT1-luciferase reporter, luminescence; 100% = IFN-gamma alone, no compound | activation (% of control), % at 5.5 µM | 200,000 compounds, 2.6% hits;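 active = activation above the screen-wide mean activation plus 3 SD, cut at about 130% in these data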;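 also: raw ratio to IFN-gamma control signal so 100% means no change and 0% no light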
# FLuc inh counter = Photinus pyralis luciferase inhibition counter-screen | P08659 | ATPLite firefly luciferase biochemical luminescence, 10 min | inhibition, % at 10 µM | 200,000 compounds, 1.5% hits;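 active = inhibition above about 50% when tested at 10 µM, limit read from the data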
# NF-kB neuron act = raises NF-kB expression in human neuronal cells. NF-kB reporter expression; active compounds read high. 190,000 compounds, 1.6% hits. AID 1239. fold change at 12.5 µM; in the data active = fold change above about 3.3
# Numbers without * were called inactive; / = no result shown.
SMILES,APP 5'UTR act,FLuc stim CS,STAT1 activator,FLuc inh counter,NF-kB neuron act
CN(C)c1nc(NCc2ccccc2)nc(SCC(=O)Nc2ccc(Cl)c(Cl)c2)n1,10,1,99,0,0.84
Cn1c(=O)c(/C=C/c2ccccc2)nc2ccccc21,138*,0.6,134*,37,4.2*
COc1ccc(C(=O)Nc2ccccc2C(N)=O)cc1,91,0.3,119,74*,3.1
O=S(=O)(c1ccc(Cl)cc1)N1c2ccccc2Oc2nc3ccccc3nc21,15,1.1,100,-6,1.1
COc1ccc(-n2ccc(-c3nn(-c4cccc(C(F)(F)F)c4)ccc3=O)n2)cc1,6,1.1,97,-7,1.2
CC(C)c1ccc(/C=C/C(=O)NCCCc2ccccc2)cc1,-12,1,109,1,1
O=c1oc2ccccc2cc1-c1nc2c(s1)CCc1ccccc1-2,/,1,104,1,0.96
O=C(NN=C1C2CC3CC(C2)CC1C3)c1cccs1,131,1,122,1,2.2
CCOc1ccc(NC(=O)Cc2ccccc2)cc1,41,0.8,135*,25,2.2
Cc1ccc(C(=O)NC(=S)Nc2cc(-c3nc4ccccc4s3)ccc2C)cc1,120,1,115,4,4*
COc1ccc(NC2=C(Cl)C(=O)N(CCc3ccccc3)C2=O)cc1,87,1,142*,2,2.8
O=C(/C=C/c1ccccc1)Nc1ccc(Br)cn1,-63,0.9,142*,11,0.97
Cc1ccccc1C(=O)NNC(=O)c1ccc(F)cc1,8,1,111,0,1.2
Cc1ccc2nc(-c3ccc(NC(=S)NC(=O)CC(C)C)cc3)sc2c1,79,1,114,0,1.4
Cn1c(=O)c2c(nc(N3CCOCC3)n2C)n(C)c1=O,1,1,108,-4,1
S=c1[nH]nc(C2CC2)n1Cc1ccco1,-3,1.1,99,-6,1.4
COc1ccc(OC(=O)c2cc3ccccc3o2)cc1,-4,0.4,99,57*,1.1
CN=Cc1sc2ccccc2c1O,31,1,101,3,1.1
COC(=O)c1ccc2nc(Nc3nc4c(F)cc(F)cc4s3)sc2c1,-4,0.9,38,7,1.3
Cc1cc(C(=O)CSc2ccc(F)cc2)cc(C)c1OC(=S)N(C)C,160*,0.7,120,33,0.4
c1ccc(-c2noc(C3CCCCC3)n2)nc1,101,0.6,131*,35,2.7
C/C(=N\OC(=O)c1cccc(C)c1)c1sc(-c2ccccc2)nc1C,2,1,114,-4,3.6*
O=C(Nc1ccc(Cl)cc1F)c1ccccc1Br,120,0.8,148*,20,5.7*
COCCNC(=O)C1CCC(Cn2c(=S)[nH]c3ccccc3c2=O)CC1 (stereo not drawn),-1,1.1,102,-7,1.1
O=C(Nc1ccc2nc(-c3ccccc3)[nH]c2c1)c1ccco1,49,0.6,105,42,0.55
SMILES,APP 5'UTR act,FLuc stim CS,STAT1 activator,FLuc inh counter,NF-kB neuron act
CCCNC(=O)c1noc2c1CCc1cc(OC)ccc1-2,160*,0.2,110,78*,6.1*
CCC(=O)c1cc2c(cc1NC(=O)c1ccccc1)OCCO2,/,1,108,-1,1.1
c1ccc(-c2nnc(-c3ccco3)o2)cc1,67,0.8,138*,18,1.7
O=C(Nc1ccccc1)c1ccc(NCc2ccco2)c(S(=O)(=O)N2CCOCC2)c1,9,1,82,-1,0.82
CN(C)c1ccc(/C=N/NC(=O)c2nonc2N)cc1[N+](=O)[O-],-12,0.8,133*,16,1
Cc1cccc(/C(N)=N/OC(=O)CCC2CCCCC2)c1,23,0.5,112,54*,1.3
O=C1/C(=C\Nc2ccc(Cl)cc2)CCN1c1ncccn1,8,0.8,127,24,1.8
CCC(=O)c1ccc(OCC(=O)O)cc1,-13,1,103,-3,1
CC1(C)CC(=O)C(CCC(=O)c2ccccc2)C(C)(C)N1 (stereo not drawn),-2,1.1,103,-8,1
O=C(O)CCC(=O)Nc1ccccc1C(=O)NCCc1ccccc1,27,1,135*,1,1.8
